For assay [1], the system named is HCT-116. Description: Antiproliferative activity against human HCT116 cells measured after 48 hrs by MTT assay. It is filed as functional, cell-based. The essentials: (§1)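 Cells were exposed to a range of compound concentrations for 48 h. MTT reagent was then added and absorbance read at 490 nm. Viability was normalized to vehicle control set as 100%, from n = 3 independent experiments, and IC50 was taken from the dose–response curves.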

In the next assay the test system is MCF7. Description: Antiproliferative activity against human MCF7 cells measured after 48 hrs by MTT assay. It is filed as functional, cell-based. The procedure, abridged: as §1
The next assay concerns A549. The assay can be described thus: Antiproliferative activity against human A549 cells measured after 48 hrs by MTT assay. The class given is functional, cell-based. The essentials: as §1
The test system of a further assay is Calu-6. The assay can be described thus: Antiproliferative activity against human Calu6 cells measured after 48 hrs by MTT assay. It is filed as functional, cell-based. The essentials:
as §1

For assay [2], the system named is HCT-116. The assay can be described thus: Inhibition of colony formation in human HCT116 cells at 10 uM incubated for 48 hrs followed by supplemented with fresh medium every 3 days for 2 weeks by crystal violet staining-based assay. The class given is functional, cell-based.
Assay [3] deals with HCT-116. Description: Induction of apoptosis in human HCT116 cells assessed as increase in apoptotic index at 1 to 10 uM measured after 48 hrs by Annexin V-FITC/propidium iodide staining-based flow cytometry. It is filed as functional, cell-based.
Assay [4] relates to HCT-116. Description: Antiproliferative activity against human HCT116 cells measured after 96 hrs by Brdu incorporation-based ELISA. The following applies: HCT-116, 96 h. It is filed as functional, cell-based.
Assay [5] concerns HCT-116. Description: Antitumor activity against human HCT116 cells xenografted in BALB/c mouse assessed as survival rate at 10 mg/kg, iv administered every 3 days for 60 days relative to control. The note with it: HCT-116, iv. The class given is functional.

Each structure is given as a SMILES string. Calls of active or inactive are those of the source. The rule behind the calls is not given here.

The values below come from ChEMBL document CHEMBL4373706, “Discovery of Inhibitors of Aurora/PLK Targets as Anticancer Agents” (J Med Chem, 2019).

For the molecule `COc1ccc(C(=O)Nc2ccc3cc(C(=O)NC4CC4)ccc3c2)cc1`, the outcome with HCT-116 [1], with MCF7, in the assay with A549 and in the assay with Calu-6 was Active.
With `O=C(Nc1ccc2cc(C(=O)NC3CCCCC3)ccc2c1)c1ccc(F)cc1`, the result with HCT-116 [1], with MCF7, in the assay with A549 and with Calu-6 was Active.
On to `COc1cc(Nc2ncc3c(n2)-c2ccc(Cl)cc2C(c2c(F)cccc2OC)=NC3)ccc1C(=O)O` [ALISERTIB], for which the inhibition entry in the assay on HCT-116 [2] is “inactive”. In the assay on HCT-116 [3], the outcome was Active. Also, half-maximal inhibition in the assay with HCT-116 [4] (IC50) was put at 32 µM.
`O=c1[nH]cc(F)c(=O)[nH]1` [FLUOROURACIL]: the survival at 10 mg/kg in the assay with HCT-116 [5] was determined as 30%.
With `CC[C@@H]1C(=O)N(C)c2cnc(Nc3ccc(C(=O)NC4CCN(C)CC4)cc3OC)nc2N1C1CCCC1`, in the assay with HCT-116 [2], the inhibition result is “inactive”. Besides, the result with HCT-116 [3] was Active.
